ChEMBL document CHEMBL2331220, “Benzimidazole clubbed with triazolo-thiadiazoles and triazolo-thiadiazines: new anticancer agents” (2013)

How the values were obtained:
Assay type in all cases: functional
OVCAR-3 = assay: Cytotoxicity against human OVCAR3 cells after 48 hrs by SRB assay; settings: OVCAR-3, 48 h
Method in brief: (§1)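 NCI 60-line five-dose screen. Cells were preincubated 24 h at 37 °C under 5% CO2 and 100% humidity, and time-zero plates were TCA-fixed when compound was added. Five 10-fold concentrations (0.01–100) were tested for 48 h. Cells were fixed with cold TCA (final 10%, 60 min, 4 °C), stained with 0.4% SRB for 10 min, and read at 515 nm. GI50, TGI and LC50 came from growth-percentage formulas, with out-of-range values given as > or <.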

SK-MEL-2 = assay: Cytotoxicity against human SK-MEL-2 cells after 48 hrs by SRB assay; settings: SK-MEL-2, 48 h; method in brief: as §1
MCF7 = assay: Cytotoxicity against human MCF7 cells after 48 hrs by SRB assay; settings: MCF7, 48 h; method in brief: as §1
SR = assay: Cytotoxicity against human SR cells after 48 hrs by SRB assay
Method in brief: (§2)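 NCI 60-line five-dose screen: cells plated, held 24 h at 37 °C, 5% CO₂ before treatment, with a TCA-fixed time-zero plate. Five final concentrations (0.01–100 µM, 10-fold dilutions) for 48 h. Cells fixed with cold TCA (10% final) and stained with 0.4% SRB in 1% acetic acid. Dye dissolved in 10 mM Tris and read at 515 nm. GI₅₀, TGI and LC₅₀ taken from percent-growth curves.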

NCI-H23 = assay: Cytotoxicity against human NCI-H23 cells after 48 hrs by SRB assay; settings: NCI-H23, 48 h; method in brief: as §1
UACC-62 = assay: Cytotoxicity against human UACC62 cells after 48 hrs by SRB assay; settings: UACC-62, 48 h; method in brief: as §2
TK-10 = assay: Cytotoxicity against human TK10 cells after 48 hrs by SRB assay; settings: TK-10, 48 h; method in brief: as §2
MDA-MB-468 = assay: Cytotoxicity against human MDA-MB-468 cells after 48 hrs by SRB assay; settings: MDA-MB-468, 48 h; method in brief: as §1
MDA-MB-231 = assay: Cytotoxicity against human MDA-MB-231 cells after 48 hrs by SRB assay; settings: MDA-MB-231, 48 h; method in brief: as §1
SNB-19 = assay: Cytotoxicity against human SNB19 cells after 48 hrs by SRB assay; settings: SNB-19, 48 h; method in brief: as §2
U-251 = assay: Cytotoxicity against human U251 cells after 48 hrs by SRB assay; settings: U-251, 48 h; method in brief: as §2
HL-60(TB) = assay: Cytotoxicity against human HL-60(TB) cells after 48 hrs by SRB assay; settings: HL-60, 48 h
Method in brief: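 NCI five-dose screen: cells preincubated 24 h at 37 °C, 5% CO₂, with time-zero plates TCA-fixed. Five 10-fold dilutions (0.01–100) were added and cells incubated for 48 h, then fixed in 10% TCA for 60 min at 4 °C. Staining used 0.4% SRB in 1% acetic acid, solubilised in 10 mM Tris, with A515 read. GI₅₀, TGI and LC₅₀ were derived from Tz, control and test absorbances.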

BT-549 = assay: Cytotoxicity against human BT549 cells after 48 hrs by SRB assay; settings: BT-549, 48 h; method in brief: as §1
ACHN = assay: Cytotoxicity against human ACHN cells after 48 hrs by SRB assay; method in brief: as §1
A549 = assay: Cytotoxicity against human A549 cells after 48 hrs by SRB assay; settings: A549, 48 h; method in brief: as §1
[1] = Cytotoxicity against human EKVX cells after 48 hrs by SRB assay; method in brief: as §1
Malme-3M = assay: Cytotoxicity against human MALME-3M cells after 48 hrs by SRB assay; method in brief: as §1
OVCAR-4 = assay: Cytotoxicity against human OVCAR4 cells after 48 hrs by SRB assay; settings: OVCAR-4, 48 h; method in brief: as §1
[2] = read-out: LC50 (the source's name)
[3] = read-out: pLC50 (the source's name) (converted)

Work on `O=C(CCc1nnc2sc(-c3ccc(Cl)cc3Cl)nn12)c1nc2ccccc2[nH]1` yielded a GI50 (OVCAR-3; read-out: GI50) of 0.514 µM, an LC50 (OVCAR-3; read-out: LC50) of 4.6 µM and a TGI (OVCAR-3; read-out: TGI) of 1.8 µM. For the same compound, the GI50 (OVCAR-3; read-out: pGI50 (converted)) was 0.513 µM, the LC50 (OVCAR-3; read-out: pLC50 (converted)) was 4.57 µM and the TGI (OVCAR-3; read-out: pTGI (converted)) was 1.82 µM. For the same compound, the GI50 (SK-MEL-2; read-out: GI50) was 1.76 µM, the CC50 (SK-MEL-2; [2]) was over 100 µM and the TGI (SK-MEL-2; read-out: TGI) was 6.67 µM. It also gave a GI50 (SK-MEL-2; read-out: pGI50 (converted)) of 1.78 µM, a CC50 (SK-MEL-2; [3]) of over 100 µM and a TGI (SK-MEL-2; read-out: pTGI (converted)) of 6.61 µM. For the same compound, the GI50 (MCF7; read-out: GI50) was 0.355 µM, the LC50 (MCF7; read-out: LC50) was 5.97 µM and the TGI (MCF7; read-out: TGI) was 1.5 µM. For the same compound, the GI50 (MCF7; read-out: pGI50 (converted)) was 0.355 µM, the LC50 (MCF7; read-out: pLC50 (converted)) was 6.03 µM and the TGI (MCF7; read-out: pTGI (converted)) was 1.51 µM. It also gave a GI50 (SR; read-out: GI50) of 0.333 µM, a CC50 (SR; [2]) of over 100 µM and a TGI (SR; read-out: TGI) of over 100 µM. The GI50 (SR; read-out: pGI50 (converted)) was 0.331 µM, the CC50 (SR; [3]) was over 100 µM and the TGI (SR; read-out: pTGI) was over 100 µM. The GI50 (NCI-H23; read-out: GI50) was 0.719 µM, the TGI (NCI-H23; read-out: TGI) was 2.48 µM and the GI50 (NCI-H23; read-out: pGI50 (converted)) was 0.724 µM. The TGI (NCI-H23; read-out: pTGI (converted)) was 2.45 µM, the GI50 (UACC-62; read-out: GI50) was 1.06 µM and the LC50 (concentration giving 50% net cell kill) (UACC-62; read-out: LC50) was 5.61 µM. The TGI (UACC-62; read-out: TGI) was 2.44 µM, the GI50 (UACC-62; read-out: pGI50 (converted)) was 1.07 µM and the LC50 (concentration giving 50% net cell kill) (UACC-62; read-out: pLC50 (converted)) was 5.62 µM. It also gave a TGI (UACC-62; read-out: pTGI (converted)) of 2.45 µM, a GI50 (TK-10; read-out: GI50) of 2.01 µM and an LC50 (TK-10; read-out: LC50) of 6.3 µM. For the same compound, the TGI (TK-10; read-out: TGI) was 3.55 µM, the GI50 (TK-10; read-out: pGI50 (converted)) was 2 µM and the LC50 (TK-10; read-out: pLC50 (converted)) was 6.31 µM. The TGI (TK-10; read-out: pTGI (converted)) was 3.55 µM, the GI50 (MDA-MB-468; read-out: GI50) was 0.699 µM and the LC50 (MDA-MB-468; read-out: LC50) was 5.41 µM. The TGI (MDA-MB-468; read-out: TGI) was 2.15 µM, the GI50 (MDA-MB-468; read-out: pGI50 (converted)) was 0.692 µM and the LC50 (MDA-MB-468; read-out: pLC50 (converted)) was 5.37 µM. It also gave a TGI (MDA-MB-468; read-out: pTGI (converted)) of 2.14 µM, a GI50 (MDA-MB-231; read-out: GI50) of 1 µM and an LC50 (MDA-MB-231; read-out: LC50) of 5.87 µM. It also gave a TGI (MDA-MB-231; read-out: TGI) of 2.42 µM, a GI50 (MDA-MB-231; read-out: pGI50 (converted)) of 1 µM and an LC50 (MDA-MB-231; read-out: pLC50 (converted)) of 5.89 µM. For the same compound, the TGI (MDA-MB-231; read-out: pTGI (converted)) was 2.4 µM, the GI50 (SNB-19; read-out: GI50) was 1.37 µM and the CC50 (SNB-19; [2]) was over 100 µM. It also gave a TGI (SNB-19; read-out: TGI) of 5.44 µM, a GI50 (SNB-19; read-out: pGI50 (converted)) of 1.38 µM and a CC50 (SNB-19; [3]) of over 100 µM. For the same compound, the TGI (SNB-19; read-out: pTGI (converted)) was 5.5 µM, the GI50 (U-251; read-out: GI50) was 1.28 µM and the CC50 (U-251; [2]) was 5.34 µM. The TGI (U-251; read-out: TGI) was 2.61 µM, the GI50 (U-251; read-out: pGI50 (converted)) was 1.29 µM and the CC50 (U-251; [3]) was 5.37 µM. For the same compound, the TGI (U-251; read-out: pTGI (converted)) was 2.63 µM, the GI50 (HL-60(TB); read-out: GI50) was 0.862 µM and the CC50 (HL-60(TB); [2]) was over 100 µM. It also gave a TGI (HL-60(TB); read-out: TGI) of 5.93 µM, a GI50 (HL-60(TB); read-out: pGI50 (converted)) of 0.871 µM and a CC50 (HL-60(TB); [3]) of over 100 µM. For the same compound, the TGI (HL-60(TB); read-out: pTGI (converted)) was 5.89 µM, the GI50 (BT-549; read-out: GI50) was 2.16 µM and the LC50 (BT-549; read-out: LC50) was over 100 µM. It also gave a TGI (BT-549; read-out: TGI) of 4.77 µM, a GI50 (BT-549; read-out: pGI50 (converted)) of 2.14 µM and an LC50 (BT-549; read-out: pLC50 (converted)) of over 100 µM. It also gave a TGI (BT-549; read-out: pTGI (converted)) of 4.79 µM, a GI50 (ACHN; read-out: GI50) of 0.339 µM and an LC50 (50% lethal concentration) (ACHN; read-out: LC50) of 4.67 µM. It also gave a TGI (ACHN; read-out: TGI) of 1.35 µM, a GI50 (ACHN; read-out: pGI50 (converted)) of 0.339 µM and an LC50 (50% lethal concentration) (ACHN; read-out: pLC50 (converted)) of 4.68 µM. For the same compound, the TGI (ACHN; read-out: pTGI (converted)) was 1.35 µM, the GI50 (A549; read-out: GI50) was 2.07 µM and the CC50 (A549; [2]) was over 100 µM. It also gave a TGI (A549; read-out: TGI) of 5.63 µM, a GI50 (A549; read-out: pGI50 (converted)) of 2.09 µM and a CC50 (A549; [3]) of over 100 µM. For the same compound, the TGI (A549; read-out: pTGI (converted)) was 5.62 µM, the GI50 ([1]; read-out: GI50) was 1.53 µM and the TGI ([1]; read-out: TGI) was 3.69 µM. For the same compound, the GI50 ([1]; read-out: pGI50 (converted)) was 1.55 µM, the TGI ([1]; read-out: pTGI (converted)) was 3.72 µM and the GI50 (Malme-3M; read-out: GI50) was 0.762 µM. The TGI (Malme-3M; read-out: TGI) was 2.94 µM, the GI50 (Malme-3M; read-out: pGI50 (converted)) was 0.759 µM and the TGI (Malme-3M; read-out: pTGI (converted)) was 2.95 µM. It also gave a GI50 (OVCAR-4; read-out: GI50) of 0.971 µM, a CC50 (OVCAR-4; [2]) of 8.04 µM and a TGI (OVCAR-4; read-out: TGI) of 2.82 µM. The GI50 (OVCAR-4; read-out: pGI50 (converted)) was 0.977 µM, the CC50 (OVCAR-4; [3]) was 8.13 µM and the TGI (OVCAR-4; read-out: pTGI (converted)) was 2.82 µM.
